ChEMBL document CHEMBL2331331 (J Med Chem, 2013)
The source made the active and inactive calls. The calls are words filed in the database; no cut-off is given here.

Key:
[1] = tested on: SK-OV-3; assay: Cytotoxicity against human SKOV3 cells assessed as growth inhibition after 72 hrs by MTT assay; conditions: SK-OV-3, 72 h
[2] = target: Receptor tyrosine-protein kinase erbB-4 (Homo sapiens, UniProt Q15303); assay: Inhibition of ERBB4 (unknown origin)
[3] = target: Platelet-derived growth factor receptor beta (Homo sapiens, UniProt P09619); assay: Inhibition of PDGFRbeta (unknown origin)
Method in brief: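 Single selected panel of recombinant human protein kinases, screened in vitro. The value reported is the IC50 against each kinase.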

[4] = Oral bioavailability in Sprague-Dawley rat at 10 mg/kg/day; type: ADME, organism-based; conditions: in vivo
Method in brief: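 Sprague-Dawley rats, five per group, were dosed orally at 10 mg/kg. Plasma was sampled through jugular vein cannulation. Drug levels were measured by liquid–liquid extraction followed by LC–MS.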

[5] = tested on: U-266; assay: Cytotoxicity against human U266 cells assessed as growth inhibition after 72 hrs by MTT assay; conditions: U-266, 72 h
[6] = tested on: MV4-11; assay: Antitumor activity against human MV4-11 cells xenografted in mouse at 5 mg/kg/day, po after 18 days; type: functional, organism-based
Method in brief: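 MV4-11 sc xenograft mice dosed daily by mouth once tumors reached about 400 mm³, three mice per group; tumor volume followed.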

[7] = target: Insulin-like growth factor 1 receptor (Homo sapiens, UniProt P08069); assay: Inhibition of IGF1R (unknown origin)
[8] = tested on: MV4-11; assay: Induction of apoptosis in human MV4-11 cells assessed as late apoptotic cells at 0.03 uM after 24 hrs by annexin V-FITC/propidium iodide staining-based FACS flow cytometric analysis (reference value: 4.28%); type: functional
[9] = target: Calcium/calmodulin-dependent protein kinase type IV (Homo sapiens, UniProt Q16566); assay: Inhibition of CAMK4 (unknown origin)
Calcium/calmodulin-dependent protein kinase type IV, sequence (Q16566 whole entry): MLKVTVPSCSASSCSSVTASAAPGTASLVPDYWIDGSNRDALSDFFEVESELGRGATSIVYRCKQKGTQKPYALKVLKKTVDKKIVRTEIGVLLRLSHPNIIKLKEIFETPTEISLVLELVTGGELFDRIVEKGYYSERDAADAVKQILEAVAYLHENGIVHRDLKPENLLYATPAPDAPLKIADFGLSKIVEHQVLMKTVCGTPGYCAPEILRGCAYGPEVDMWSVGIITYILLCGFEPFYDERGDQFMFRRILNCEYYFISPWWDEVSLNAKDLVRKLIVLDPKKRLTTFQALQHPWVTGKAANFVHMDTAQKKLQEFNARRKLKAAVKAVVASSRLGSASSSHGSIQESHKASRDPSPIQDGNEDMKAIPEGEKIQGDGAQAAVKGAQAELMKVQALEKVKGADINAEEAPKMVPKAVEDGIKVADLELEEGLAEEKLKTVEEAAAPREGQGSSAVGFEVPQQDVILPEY

[10] = target: Vascular endothelial growth factor receptor 2 (Homo sapiens, UniProt P35968); assay: Inhibition of VEGFR2 (unknown origin)
Vascular endothelial growth factor receptor 2, sequence (P35968 whole entry): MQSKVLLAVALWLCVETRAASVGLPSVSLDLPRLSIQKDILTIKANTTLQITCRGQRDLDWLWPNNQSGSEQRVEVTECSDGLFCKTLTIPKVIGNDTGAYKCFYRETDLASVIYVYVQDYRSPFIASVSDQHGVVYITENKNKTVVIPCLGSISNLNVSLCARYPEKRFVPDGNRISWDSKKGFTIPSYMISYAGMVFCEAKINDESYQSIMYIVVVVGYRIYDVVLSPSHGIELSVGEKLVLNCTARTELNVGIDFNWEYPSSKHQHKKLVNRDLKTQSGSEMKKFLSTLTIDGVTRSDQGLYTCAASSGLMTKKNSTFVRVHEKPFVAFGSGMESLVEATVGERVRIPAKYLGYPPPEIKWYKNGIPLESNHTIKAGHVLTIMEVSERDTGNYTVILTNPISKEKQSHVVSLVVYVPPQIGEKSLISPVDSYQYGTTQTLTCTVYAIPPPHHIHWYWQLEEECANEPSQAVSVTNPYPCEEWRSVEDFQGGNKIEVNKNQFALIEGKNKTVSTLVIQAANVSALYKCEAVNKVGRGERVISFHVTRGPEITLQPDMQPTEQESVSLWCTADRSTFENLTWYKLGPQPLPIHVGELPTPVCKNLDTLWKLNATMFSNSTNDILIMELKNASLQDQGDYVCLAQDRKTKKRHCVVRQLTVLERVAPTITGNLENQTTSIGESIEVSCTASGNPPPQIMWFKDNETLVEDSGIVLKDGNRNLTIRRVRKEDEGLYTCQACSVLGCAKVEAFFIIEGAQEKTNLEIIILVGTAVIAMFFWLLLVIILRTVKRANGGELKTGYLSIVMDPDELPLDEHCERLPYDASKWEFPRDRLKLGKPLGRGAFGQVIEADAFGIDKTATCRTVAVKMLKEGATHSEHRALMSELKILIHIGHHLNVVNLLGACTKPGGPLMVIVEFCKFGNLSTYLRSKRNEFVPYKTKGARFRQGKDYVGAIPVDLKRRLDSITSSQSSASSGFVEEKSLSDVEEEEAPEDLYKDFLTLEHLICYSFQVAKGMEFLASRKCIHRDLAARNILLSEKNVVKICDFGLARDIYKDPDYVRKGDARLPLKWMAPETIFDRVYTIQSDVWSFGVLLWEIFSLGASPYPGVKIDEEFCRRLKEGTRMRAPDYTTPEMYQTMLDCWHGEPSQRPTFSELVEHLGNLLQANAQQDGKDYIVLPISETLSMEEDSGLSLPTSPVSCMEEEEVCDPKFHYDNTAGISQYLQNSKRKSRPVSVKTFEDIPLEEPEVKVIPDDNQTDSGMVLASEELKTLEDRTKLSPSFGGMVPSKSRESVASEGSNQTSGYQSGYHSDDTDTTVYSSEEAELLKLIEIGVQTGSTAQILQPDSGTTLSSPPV

[11] = tested on: A549; assay: Cytotoxicity against human A549 cells assessed as growth inhibition after 72 hrs by MTT assay; conditions: A549, 72 h
[12] = tested on: Raji; assay: Cytotoxicity against human Raji cells assessed as growth inhibition after 72 hrs by MTT assay
[13] = tested on: MV4-11; assay: Induction of apoptosis in human MV4-11 cells assessed as late apoptotic cells at 0.1 uM after 24 hrs by annexin V-FITC/propidium iodide staining-based FACS flow cytometric analysis (reference value: 4.28%); type: functional
[14] = tested on: MCF7; assay: Cytotoxicity against human MCF7 cells assessed as growth inhibition after 72 hrs by MTT assay; conditions: MCF7, 72 h
[15] = target: RAF proto-oncogene serine/threonine-protein kinase (Homo sapiens, UniProt P04049); assay: Inhibition of c-RAF (unknown origin)
RAF proto-oncogene serine/threonine-protein kinase, sequence (P04049 whole entry): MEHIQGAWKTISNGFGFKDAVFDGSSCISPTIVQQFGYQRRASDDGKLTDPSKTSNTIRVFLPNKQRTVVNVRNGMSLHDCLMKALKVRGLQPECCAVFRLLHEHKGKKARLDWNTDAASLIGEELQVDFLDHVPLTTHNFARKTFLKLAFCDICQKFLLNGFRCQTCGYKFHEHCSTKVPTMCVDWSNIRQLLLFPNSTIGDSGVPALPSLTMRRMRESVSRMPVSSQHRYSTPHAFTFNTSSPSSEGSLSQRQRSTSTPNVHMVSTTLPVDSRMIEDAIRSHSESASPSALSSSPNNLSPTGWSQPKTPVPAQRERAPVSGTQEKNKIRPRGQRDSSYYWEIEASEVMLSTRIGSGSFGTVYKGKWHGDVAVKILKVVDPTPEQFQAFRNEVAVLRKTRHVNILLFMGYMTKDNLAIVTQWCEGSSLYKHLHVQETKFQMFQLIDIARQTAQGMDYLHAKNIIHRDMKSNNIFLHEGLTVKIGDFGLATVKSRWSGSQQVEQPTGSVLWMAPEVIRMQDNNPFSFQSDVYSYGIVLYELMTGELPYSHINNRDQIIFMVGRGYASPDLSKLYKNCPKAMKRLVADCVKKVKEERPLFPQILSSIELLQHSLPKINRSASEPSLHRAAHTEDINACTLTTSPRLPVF

[16] = tested on: K562; assay: Cytotoxicity against human K562 cells assessed as growth inhibition after 72 hrs by MTT assay; conditions: K562, 72 h
[17] = target: Serine/threonine-protein kinase Chk1 (Homo sapiens, UniProt O14757); assay: Inhibition of CHEK1 (unknown origin)
Serine/threonine-protein kinase Chk1, sequence (O14757 whole entry): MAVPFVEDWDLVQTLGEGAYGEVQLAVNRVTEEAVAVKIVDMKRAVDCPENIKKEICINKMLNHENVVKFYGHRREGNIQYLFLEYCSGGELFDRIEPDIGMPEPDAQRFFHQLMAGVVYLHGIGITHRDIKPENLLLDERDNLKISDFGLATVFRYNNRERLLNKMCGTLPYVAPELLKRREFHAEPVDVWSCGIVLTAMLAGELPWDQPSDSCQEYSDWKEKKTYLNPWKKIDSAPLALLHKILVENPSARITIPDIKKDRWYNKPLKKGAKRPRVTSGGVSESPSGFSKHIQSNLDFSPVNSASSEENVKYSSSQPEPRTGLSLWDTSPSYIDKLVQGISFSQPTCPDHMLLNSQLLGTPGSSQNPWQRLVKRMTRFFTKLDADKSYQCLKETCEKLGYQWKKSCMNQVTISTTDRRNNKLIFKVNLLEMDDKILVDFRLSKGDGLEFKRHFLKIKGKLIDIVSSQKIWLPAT

[18] = tested on: Mus musculus; assay: Toxicity in NOD-SCID mouse xenografted with FLT3-ITD-positive human MV4-11 cells assessed as body weight loss at 1 to 10 mg/kg/day, po administered 18 days measured every 3 days for 18 days; type: organism-based; design: route oral; conditions: in vivo, 432 h
Method in brief: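 NOD-SCID mice, 5–6 weeks old, received 100 μL of MV4-11 cells sc (1 × 10⁸/mL in serum-free medium). At 300–500 mm³ tumors, mice were grouped (six per group) and gavaged once daily for 18 days at 1, 3 or 10 mg/kg/d. Vehicle was 12.5% castor oil, 12.5% ethanol and 75% water. Body weights were tracked; tumors were measured every 3 d.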

[19] = tested on: KARPAS-299; assay: Cytotoxicity against human KARPAS299 cells assessed as growth inhibition after 72 hrs by MTT assay; conditions: KARPAS-299, 72 h
[20] = target: Aurora kinase B (Homo sapiens, UniProt Q96GD4); assay: Inhibition of aurora-B (unknown origin)
Aurora kinase B, sequence (Q96GD4 whole entry): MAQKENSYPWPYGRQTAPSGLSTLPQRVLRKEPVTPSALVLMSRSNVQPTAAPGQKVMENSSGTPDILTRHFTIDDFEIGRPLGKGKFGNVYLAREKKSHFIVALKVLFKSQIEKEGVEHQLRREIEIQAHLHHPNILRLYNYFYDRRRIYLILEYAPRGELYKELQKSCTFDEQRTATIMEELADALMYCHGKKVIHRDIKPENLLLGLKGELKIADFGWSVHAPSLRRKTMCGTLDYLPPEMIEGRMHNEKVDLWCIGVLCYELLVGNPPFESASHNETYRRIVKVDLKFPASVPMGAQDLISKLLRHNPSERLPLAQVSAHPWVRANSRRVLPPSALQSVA

[21] = tested on: MV4-11; assay: Induction of apoptosis in human MV4-11 cells assessed as early apoptotic cells at 0.1 uM after 24 hrs by annexin V-FITC/propidium iodide staining-based FACS flow cytometric analysis (reference value: 1.61%); type: functional
[22] = target: Vascular endothelial growth factor receptor 2 (Danio rerio) (UniProt Q5GIT4); assay: Inhibition of VEGFR2 in transgenic zebrafish embryo assessed as inhibition of intersegmental vessels formation at 5 uM measured 33 hrs post fertilization by fluorescence microscopic analysis
Method in brief: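 FLK-1:EGFP transgenic zebrafish embryos, 10 per well, exposed at 28.5 °C from 15 to 31 hpf to compound in fish water at 1.25, 2.5 or 5 μM (diluted from a 10 mmol/L DMSO stock); 0.3% DMSO as vehicle control. Embryos were imaged at 33 hpf, and ISVs above the yolk extension were scored for length. n = 11, mean ± SD, ANOVA.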

[23] = target: Serine/threonine-protein kinase PAK 1 (Homo sapiens, UniProt Q13153); assay: Inhibition of PAK1 (unknown origin)

Receptor tyrosine-protein kinase erbB-4, sequence (Q15303 whole entry): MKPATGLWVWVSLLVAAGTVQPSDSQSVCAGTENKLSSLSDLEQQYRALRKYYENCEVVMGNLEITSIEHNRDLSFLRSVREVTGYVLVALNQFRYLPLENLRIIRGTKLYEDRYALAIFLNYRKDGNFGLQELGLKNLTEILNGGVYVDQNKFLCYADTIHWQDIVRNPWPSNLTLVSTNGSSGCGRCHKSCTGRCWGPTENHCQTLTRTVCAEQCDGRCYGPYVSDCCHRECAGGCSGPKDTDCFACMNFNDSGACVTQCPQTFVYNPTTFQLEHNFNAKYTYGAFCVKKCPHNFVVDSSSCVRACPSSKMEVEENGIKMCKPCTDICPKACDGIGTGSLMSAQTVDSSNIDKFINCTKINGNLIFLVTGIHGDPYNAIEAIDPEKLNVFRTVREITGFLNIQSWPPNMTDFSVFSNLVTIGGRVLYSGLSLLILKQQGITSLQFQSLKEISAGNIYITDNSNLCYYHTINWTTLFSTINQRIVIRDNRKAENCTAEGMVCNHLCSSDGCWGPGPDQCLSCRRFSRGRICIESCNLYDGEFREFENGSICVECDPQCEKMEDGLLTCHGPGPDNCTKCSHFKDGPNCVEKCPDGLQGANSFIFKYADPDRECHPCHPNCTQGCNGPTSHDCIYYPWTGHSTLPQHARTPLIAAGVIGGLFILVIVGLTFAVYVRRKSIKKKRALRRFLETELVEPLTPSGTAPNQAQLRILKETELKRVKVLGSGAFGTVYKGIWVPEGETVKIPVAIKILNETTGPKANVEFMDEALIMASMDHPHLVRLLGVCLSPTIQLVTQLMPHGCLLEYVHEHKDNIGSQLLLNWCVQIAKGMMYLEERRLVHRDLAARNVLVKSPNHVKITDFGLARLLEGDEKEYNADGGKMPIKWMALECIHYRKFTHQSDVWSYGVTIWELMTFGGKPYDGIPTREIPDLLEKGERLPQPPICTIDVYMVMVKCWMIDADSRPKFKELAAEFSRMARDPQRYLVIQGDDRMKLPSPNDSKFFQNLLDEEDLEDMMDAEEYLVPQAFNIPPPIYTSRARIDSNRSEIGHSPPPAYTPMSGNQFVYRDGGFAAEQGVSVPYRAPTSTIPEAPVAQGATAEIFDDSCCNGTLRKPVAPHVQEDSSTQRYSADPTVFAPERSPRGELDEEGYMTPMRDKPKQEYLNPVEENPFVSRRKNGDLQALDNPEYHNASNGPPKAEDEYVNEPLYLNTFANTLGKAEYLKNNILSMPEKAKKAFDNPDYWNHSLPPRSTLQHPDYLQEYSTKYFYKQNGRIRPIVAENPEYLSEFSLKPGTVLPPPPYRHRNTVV

IC50 [2]: > 10 µM
IC50 [3]: 0.408 µM
bioavailability [4]: 66.7%
IC50 [7]: > 10 µM
IC50 [9]: > 10 µM
IC50 [10]: 0.012 µM
IC50 [15]: 0.072 µM
IC50 [17]: > 10 µM
IC50 [20]: > 10 µM
inhibition [22]: Active
IC50 [23]: > 10 µM
SMILES: O=C(Nc1ccc(Oc2ncnc3[nH]ncc23)cc1)Nc1ccc(Cl)c(C(F)(F)F)c1
IC50 [1]: > 10 µM
IC50 [5]: > 10 µM
Activity [6]: Active
Activity [8]: 17.8%
IC50 [11]: > 10 µM
IC50 [12]: > 10 µM
Activity [13]: 25.8%
IC50 [14]: > 10 µM
IC50 [16]: > 10 µM
Activity [18]: Non-toxic
IC50 [19]: > 10 µM
Activity [21]: 9.96%
